Series [1] can be described thus: Permeability of the compound in PBS/ethanol at 1 mg/ml after 4 hrs by PAMPA. It is filed as ADME. Particulars: for Papp at 4 h, 1 mg/ml: PAMPA, read-out: permeability. A digest of the protocol: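 PAMPA-BBB: permeability (Pe) measured through a porcine brain lipid extract membrane, using PBS:EtOH (70:30) as the medium. The assay was validated against 15 commercial drugs by correlating measured with reported Pe values. Data are mean ± SD of three independent experiments.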
(The PAMPA barrier holds no transporters, so it reflects passive diffusion.)

For series [2], the target named is T1, Acetylcholinesterase (Homo sapiens, UniProt P22303). Kind of series: Ratio of donepezil IC50 to compound IC50 for human erythrocyte AChE using acetylthiocholine as substrate by Ellman method.
In series [3] the target is T1, Acetylcholinesterase. Kind of series: Inhibition of human erythrocyte AChE using acetylthiocholine as substrate by Ellman method.
In series [4] the target is Cholinesterase (Homo sapiens, UniProt P06276). The experiment in a line: Inhibition of human serum BChE using butyrylthiocholine as substrate by Ellman method. The gist of the method: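 IC50 is the concentration giving 50% inhibition of human BuChE, reported as mean ± SEM of three independent experiments.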
Series [5] deals with Cholinesterase (Equus caballus, UniProt P81908). Kind of series: Inhibition of equine BChE.

Usually pIC50 stands for the negative decadic logarithm of the IC50, by convention in mol/L. A low value points to a large IC50.

pIC50: −log10 of the molar value.

Chain of Cholinesterase (Homo sapiens, UniProt P06276) (P06276 whole entry): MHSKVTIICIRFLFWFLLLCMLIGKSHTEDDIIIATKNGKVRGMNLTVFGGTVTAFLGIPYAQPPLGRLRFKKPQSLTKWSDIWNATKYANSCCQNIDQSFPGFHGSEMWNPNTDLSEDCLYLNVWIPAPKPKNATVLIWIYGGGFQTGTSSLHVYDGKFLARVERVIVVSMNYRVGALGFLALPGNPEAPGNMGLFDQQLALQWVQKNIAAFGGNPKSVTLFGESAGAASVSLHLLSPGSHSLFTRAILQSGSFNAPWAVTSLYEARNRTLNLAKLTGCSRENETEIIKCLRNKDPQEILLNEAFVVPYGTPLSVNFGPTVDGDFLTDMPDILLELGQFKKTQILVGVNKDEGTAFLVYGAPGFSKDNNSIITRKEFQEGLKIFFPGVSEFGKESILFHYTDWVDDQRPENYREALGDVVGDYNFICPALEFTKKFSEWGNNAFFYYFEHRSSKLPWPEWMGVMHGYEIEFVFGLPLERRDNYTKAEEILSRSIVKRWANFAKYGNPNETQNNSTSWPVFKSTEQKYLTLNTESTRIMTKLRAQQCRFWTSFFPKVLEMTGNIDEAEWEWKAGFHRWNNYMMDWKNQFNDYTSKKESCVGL
T1 sequence (P22303 whole entry): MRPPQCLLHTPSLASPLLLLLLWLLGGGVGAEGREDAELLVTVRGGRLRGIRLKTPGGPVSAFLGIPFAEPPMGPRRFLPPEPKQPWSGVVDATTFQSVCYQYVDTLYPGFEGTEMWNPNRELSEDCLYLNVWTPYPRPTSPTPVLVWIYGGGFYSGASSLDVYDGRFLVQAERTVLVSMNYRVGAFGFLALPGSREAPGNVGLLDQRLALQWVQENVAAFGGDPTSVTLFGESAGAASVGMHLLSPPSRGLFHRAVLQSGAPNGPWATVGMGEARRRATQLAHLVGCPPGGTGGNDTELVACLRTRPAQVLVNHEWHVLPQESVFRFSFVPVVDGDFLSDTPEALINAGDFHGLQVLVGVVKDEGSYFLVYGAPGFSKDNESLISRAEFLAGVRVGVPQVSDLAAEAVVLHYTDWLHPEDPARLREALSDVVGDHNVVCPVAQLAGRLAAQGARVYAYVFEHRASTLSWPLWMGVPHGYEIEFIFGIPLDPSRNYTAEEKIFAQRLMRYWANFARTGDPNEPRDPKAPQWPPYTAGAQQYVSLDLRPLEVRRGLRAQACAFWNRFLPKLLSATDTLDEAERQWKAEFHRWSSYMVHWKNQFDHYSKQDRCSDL
Chain of Cholinesterase (Equus caballus, UniProt P81908) (P81908 whole entry): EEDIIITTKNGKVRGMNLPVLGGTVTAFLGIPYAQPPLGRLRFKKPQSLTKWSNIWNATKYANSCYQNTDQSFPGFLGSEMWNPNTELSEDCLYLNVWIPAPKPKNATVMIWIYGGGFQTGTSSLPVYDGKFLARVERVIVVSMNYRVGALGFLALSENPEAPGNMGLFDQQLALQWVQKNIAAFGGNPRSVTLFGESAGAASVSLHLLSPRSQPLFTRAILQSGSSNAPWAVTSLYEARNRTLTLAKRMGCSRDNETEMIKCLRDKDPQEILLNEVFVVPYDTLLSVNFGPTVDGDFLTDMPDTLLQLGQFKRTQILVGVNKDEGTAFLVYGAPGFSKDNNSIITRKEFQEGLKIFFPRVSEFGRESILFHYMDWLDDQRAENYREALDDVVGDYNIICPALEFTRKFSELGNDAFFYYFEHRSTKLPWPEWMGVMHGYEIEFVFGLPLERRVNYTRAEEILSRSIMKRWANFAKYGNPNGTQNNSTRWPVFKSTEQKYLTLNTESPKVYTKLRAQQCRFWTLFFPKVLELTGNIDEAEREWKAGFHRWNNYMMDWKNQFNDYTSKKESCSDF

For the compound `N#Cc1cc(C#N)c(NCCCC2CCN(Cc3ccccc3)CC2)nc1N`, in series [1], the Papp at 4 h, 1 mg/ml worked out at 20.8 ×10⁻⁶ cm/s. For the same compound, the Ratio IC50 on Acetylcholinesterase [2] was 1.4. Besides, the pIC50 at Acetylcholinesterase [3] is 8.03; at Cholinesterase [4] it was 5.18.
In the case of `N#Cc1cc(C#N)c(NCCCCC2CCN(Cc3ccccc3)CC2)nc1N`, the Papp at 4 h, 1 mg/ml in series [1] worked out at 21.2 ×10⁻⁶ cm/s. Moreover, the figures for the negative logarithm of the IC50 (pIC50) against Acetylcholinesterase [3] and on Cholinesterase [4] were 7.15 and 5.77, respectively.
As for `N#Cc1c(N)nc(NCCCC2CCN(Cc3ccccc3)CC2)c(C#N)c1-c1ccccc1`, in series [1], the Papp at 4 h, 1 mg/ml was found to be 31.6 ×10⁻⁶ cm/s. For the same compound, the pIC50 is 6.62 against Acetylcholinesterase [3] and 5.82 at Cholinesterase [4].
In the same order, the values of `N#Cc1cc(C#N)c(NCCC2CCN(Cc3ccccc3)CC2)nc1N` are 14.4 ×10⁻⁶ cm/s, 6.66 and 6.59.
In the case of `N#Cc1c(N)nc(NCCC2CCN(Cc3ccccc3)CC2)c(C#N)c1-c1ccccc1`, the Papp at 4 h, 1 mg/ml in series [1] was determined as 34 ×10⁻⁶ cm/s. In addition, the results for the negative logarithm of the IC50 (pIC50) against Acetylcholinesterase [3] and against Cholinesterase [4] were 6.41 and 6.17, respectively.
The compound `N#Cc1cc(C#N)c(N2CCCC2)nc1N` showed a negative-log IC50 (pIC50) at Cholinesterase [5] of less than 5.00.
Take `N#Cc1c(N)nc(NCCCCC2CCN(Cc3ccccc3)CC2)c(C#N)c1-c1ccccc1`: in series [1], the Papp at 4 h, 1 mg/ml turned out to be 25.7 ×10⁻⁶ cm/s. Besides, the pIC50 is 6.92 on Acetylcholinesterase [3] and 6.24 at Cholinesterase [4].
On the same counts, the results for `N#Cc1cc(C#N)c(NC2CCN(Cc3ccccc3)CC2)nc1N` are 17 ×10⁻⁶ cm/s, 5.51 and less than 5.00.
Turning to `N#Cc1c(N)nc(NC2CCN(Cc3ccccc3)CC2)c(C#N)c1-c1ccccc1`, the permeability entry in series [1] (pampa, 4 h) was “ND(Insoluble)”. Further, the figures for the pIC50 on Acetylcholinesterase [3] and against Cholinesterase [4] were 5.06 and less than 5.00, respectively.

Values taken from ChEMBL document CHEMBL2086277, “Pyridonepezils, new dual AChE inhibitors as potential drugs for the treatment of Alzheimer's disease: synthesis, biological assessment, and molecular modeling” (Eur J Med Chem, 2012).
